Screening data deposited in PubChem BioAssay by several laboratories.
Compounds with a hit are over-represented: about 6.8% of the library has one in this group of screens.
PHOSPHO1 block: PubChem AID 1565; inhibition, % at 13.3 µM; recombinant PHOSPHO1, absorbance phosphatase assay; 290,000 compounds, 1.1% hits; in the data active means inhibition above about 60%
Target sequence (Q8TCT1 whole entry, looked up): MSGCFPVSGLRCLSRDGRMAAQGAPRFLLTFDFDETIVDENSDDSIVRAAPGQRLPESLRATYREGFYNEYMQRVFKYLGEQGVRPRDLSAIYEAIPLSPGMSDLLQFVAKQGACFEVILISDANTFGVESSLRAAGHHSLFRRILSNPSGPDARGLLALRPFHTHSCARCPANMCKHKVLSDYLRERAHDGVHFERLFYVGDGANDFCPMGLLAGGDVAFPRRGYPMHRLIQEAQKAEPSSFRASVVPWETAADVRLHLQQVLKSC
AI-2 QS modul: Vibrio harveyi AI-2 quorum sensing modulators, primary screen, JMH597 strain, luminescence/OD600 ratio; activity change, % at 7.5 µM; AID 2094, 2009; 300,000 compounds, 0.4% hits; Vibrio harveyi JMH597 AI-2 luminescence/OD600 ratio, 9 h; stronger effect = lower value; strain lacks LuxN and CqsS sensors; 0 = neutral-control median; in the data active means activity change below about -75%, passing the limit was not always enough; inconclusive means no clear call, values can overlap the other calls;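 further: luminescence divided by OD600 gain over 9 h not by final OD600 alone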
ALR H2O2 inh: inhibitors of human ALR sulfhydryl oxidase, primary screen, biochemical, H2O2 detection, HRP-luminol luminescence, single point | FAD-linked sulfhydryl oxidase ALR (Homo sapiens), P55789 | purified ALR, DTT oxidation | inhibition, % (concentration not given with the values) | 290,000 compounds, 3.8% hits | AID 485317, 2010;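 active means mean replicate inhibition above about 79%, with every replicate also reaching it, limit read from the data; inconclusive means only one of the two criteria met; inactive means mean below limit and not every replicate reaching it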
Target sequence (P55789 whole entry, looked up): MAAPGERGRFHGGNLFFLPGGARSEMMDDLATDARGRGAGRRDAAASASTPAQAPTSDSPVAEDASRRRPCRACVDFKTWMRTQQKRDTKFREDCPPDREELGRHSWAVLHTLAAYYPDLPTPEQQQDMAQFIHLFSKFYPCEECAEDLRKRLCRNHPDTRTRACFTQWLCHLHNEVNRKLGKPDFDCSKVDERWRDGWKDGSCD
HSF-1 act: HSF-1 activators, primary screen, NIH3T3-HGL cells, MG132 stress, luminescence, single point. NIH3T3-HGL HSF-1 luciferase reporter, 8 h; 100% = twice DMSO control signal. activation, % at 9 µM. 300,000 compounds, 1.7% hits. AID 504408, 2011;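 active means mean replicate activation of at least 50% with a set share of replicates each reaching 50%; inconclusive means only one of those two conditions met; inactive means mean below 50% and too few replicates reaching it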;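 further: 0% = median of the neutral control wells and 100% = twice that signal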
HSF1 inhib: HSF1 inhibitors in luciferase reporter cells, primary screen, cell-based, NIH3T3, luminescence; NIH3T3-HGL HSE-luciferase, MG132-induced, luminescence 8 h; stronger effect = lower value; activity change, negative = inhibition, % at 7.5 µM (by protocol); 300,000 compounds, 0.77% hits; AID 2098, 2009;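 active means more than half of replicate wells show activity change below -50%, luminescence cut by over half; inconclusive means some wells, but at most half, below -50%; inactive means no replicate well below -50%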;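 further: luciferase reports HSF-1 transcriptional activity via heat shock element; 0% = median of DMSO wells and -100% = zero luminescence signal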
HCV core dimer: inhibitors of HCV core protein dimerization, primary screen, biochemical, TR-FRET, high-throughput; inhibition, % at 5 µM; AID 1899, 2009; TR-FRET GST/Flag-core106 dimerization, 1536-well; 300,000 compounds, 0.33% hits;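 active means inhibition above the mean of all tested compounds plus 3 SD, set per screening campaign, cut at about 45% in these data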
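System – GST-tagged and Flag-tagged HCV core protein residues 1-106 · Repeats – one well for each compound · Technique – TR-FRET 671 and 617 nm emission · Doses – one concentration, 5 µM, in 0.5% DMSO · Times – 4 h, 22.5 °C incubation · Also added – Eu donor and XL665 acceptor anti-tag antibodies · Measure – percent inhibition of core106 dimerization signal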
* hit, by the source's call; ? = inconclusive; / = not tested or not shown.

SMILES	PHOSPHO1 block	AI-2 QS modul	ALR H2O2 inh	HSF-1 act	HSF1 inhib	HCV core dimer
COC(=O)c1sccc1NC(=O)Nc1ccc(Cl)c(Cl)c1	17.6	11.0	-2.3	66.1*	46.8	4.5
COCCNC(=S)N(CCc1c(C)[nH]c2ccc(F)cc12)Cc1ccco1	-9.3	22.1	31.4	53.4*	28.6	-5.4
Nc1nn(-c2ccccc2)c(N)c1N=Nc1ccccc1F	8.4	-25.2	1.0	59.2*	23.7	-19.1
Cc1ccc(CSCC(=O)NCc2ccco2)cc1	-5.1	15.9	-4.0	15.1	1.7	0.7
N#C/C(=C/c1ccc(N2CCOCC2)o1)c1ccc(Br)cc1	47.3	7.6	91.9*	93.5*	80.0	-11.6
CC(=O)c1ccc(N2CCN(CC(=O)N(CC(C)C)c3c(N)n(CC(C)C)c(=O)[nH]c3=O)CC2)cc1	-0.9	24.0	/	-8.0	2.8	-0.8
c1ccc2sc(-c3ccncc3)nc2c1	-1.3	18.5	-4.9	/	/	-1.0
CC1CN(S(=O)(=O)c2ccc(C(=O)Nc3nnc(-c4ccco4)o3)cc2)CC(C)O1 (configuration not stated)	12.5	16.6	86.8*	14.1	-7.2	-2.0
CCOCCOC(=O)C(C)Oc1ccc(Oc2ncc(Cl)cc2Cl)cc1 (configuration not stated)	-13.9	-2.4	-86.0	8.4	-6.1	1.8
Cc1ccc(CC(=O)c2ccc(Cl)cc2)cc1	12.9	3.9	28.8	24.7	17.1	0.3
O=S(=O)(Nc1nc2ccccc2nc1NCCO)c1cccc(Cl)c1	-16.3	60.0	3.0	19.3	-0.2	-7.9
CCc1ccc(CN(C)C(=O)CC2C(=O)NCCN2Cc2ccoc2)cc1 (configuration not stated)	39.7	15.8	-0.1	-2.0	-4.0	-1.9
O=C(CCC(=O)c1ccc(F)cc1)Nc1cccc(C(F)(F)F)c1	13.5	-77.5*	-8.4	-34.3	-10.5	-2.4
COc1ccc(Cl)cc1NC(=O)C1Cc2cc(S(=O)(=O)N3CCCC3)ccc2N1C(C)=O (configuration not stated)	38.2	44.6	-0.5	22.0	5.4	6.9
O=C(CSc1cccc[n+]1[O-])c1cc(Cl)ccc1Cl	-2.1	24.1	47.9	169.8*	122.1	-4.6
Cc1sc2nc(CSC(C)C(=O)Nc3cc(S(C)(=O)=O)ccc3Cl)[nH]c(=O)c2c1C (configuration not stated)	/	5.7	98.4*	25.0	9.0	3.4
C=CCN1CCN(C(=O)c2ccc3c(c2)OCO3)CC1	9.8	11.4	-0.5	4.4	-4.8	-3.1
Cc1ccc(O)c(NC(=O)c2cc(-c3ccc(F)cc3)on2)c1	7.3	8.5	2.9	?	56.7	19.7
O=C(c1ccc(CSc2nc3ccncc3[nH]2)cc1)N1CCCCCC1	20.0	38.8	-6.3	12.5	2.0	3.5
c1cc(CNc2ccc(N3CCOCC3)cc2)ccn1	11.6	17.3	99.4*	-31.9	-29.1	-18.7
Cc1ccc(NS(=O)(=O)c2cc(C(=O)N3CCc4ccccc4C3)ccc2Cl)cc1	23.8	16.1	/	67.0*	30.8	8.0
COc1ccc(-c2csc(NC3=NCCCCC3)n2)cc1	-9.7	17.5	97.7*	38.6	11.7	-1.9
O=C(Nc1ccncc1)C1CCN(S(=O)(=O)c2ccc(Cl)c(C(F)(F)F)c2)CC1	/	/	1.0	/	/	/
COc1ccc(C(=O)COC(=O)c2cc(S(=O)(=O)NCc3ccccc3)ccc2O)cc1	27.5	19.4	-8.5	12.6	3.5	8.3
COc1cccc(C2CC(c3cccs3)=NN2S(C)(=O)=O)c1 (configuration not stated)	32.5	27.9	-1.6	9.3	2.4	-3.0
SMILES	PHOSPHO1 block	AI-2 QS modul	ALR H2O2 inh	HSF-1 act	HSF1 inhib	HCV core dimer
CCC(=O)Nc1ccc(NC(=O)CSc2nnc(-c3ccc(O)cc3)n2CC2CCCO2)cc1 (configuration not stated)	2.3	11.2	/	/	/	-1.3
COc1ccc(S(=O)(=O)C(C#N)c2nc3ccccc3nc2N2CCCCC2)cc1 (configuration not stated)	99.8*	-0.9	7.9	/	/	20.8
CCC(C(=O)Nc1cccnc1)n1c(=O)[nH]c2ccccc2c1=O (configuration not stated)	12.0	17.3	-10.5	-23.1	-7.9	-0.9
COc1cc(/C=C2\C(=O)NN(c3ccccc3)C2=O)cc([N+](=O)[O-])c1O	6.5	40.2	98.0*	-1.9	-1.6	-5.9
O=C(CCC(=O)N1CCOc2ccccc21)Nc1cc(F)ccc1F	1.8	11.1	-6.9	8.5	1.5	0.2
CCCCn1c(N)c(N(CC(C)C)C(=O)c2cccc(S(=O)(=O)N3CCCCC3)c2)c(=O)[nH]c1=O	/	29.2	-2.0	-77.1	-71.0*	-1.4
Cc1ccc(C)c(S(=O)(=O)C(C#N)c2nc3ccccc3nc2N2CCCC2)c1 (configuration not stated)	72.5*	26.6	-14.0	-1.7	9.3	9.8
COc1cc(SC)ccc1C(=O)Nc1c(Cl)cncc1Cl	55.9	-0.1	76.6*	-6.8	-0.9	3.1
Cc1ccc(OCc2nnc(SCC(=O)Nc3ccc4c(c3)OCO4)n2C)cc1	34.7	20.6	/	7.1	6.3	8.9
CCc1ccc(C(=O)NCc2cnn(C)c2)s1	38.5	25.6	/	2.1	-0.3	6.1
Cc1ccc2nc(SCC(=O)NCc3ccc(S(N)(=O)=O)cc3)[nH]c2c1	8.3	8.7	-8.8	4.8	1.0	-13.2
O=C(/C=C/c1ccc(O)c(O)c1)O[C@H](Cc1ccc(O)c(O)c1)C(=O)O	8.9	20.0	/	-4.9	-4.8	/
O=C(CN1C(=O)c2ccccc2S1(=O)=O)c1ccc(Cl)cc1Cl	19.8	20.9	12.0	-73.8	-68.0*	1.4
CCCOC(=O)CSC1=C(C#N)C(c2ccccc2OCC)C(C#N)C(=O)N1 (configuration not stated)	75.4*	10.9	42.4	-7.9	8.8	5.2
Brc1ccc2oc(-c3ccn[nH]3)cc2c1	-14.0	24.7	-6.4	57.1*	30.2	3.3
COc1ccc(NC2CCCN(C(=O)c3oc(C)cc3C)C2)cc1OC (configuration not stated)	24.0	9.5	99.5*	-9.1	-2.9	-24.7
Cc1csc(NC(=O)CSc2nnc(C)c(=O)n2N)n1	38.5	14.0	99.1*	-1.0	-0.2	-2.0
O=C1CCCC2=C1C(c1ccc(O)c(O)c1)Nc1ccc3ccccc3c12 (configuration not stated)	/	20.5	98.4*	8.5	5.4	2.2
